According to ChEMBL document CHEMBL1137639, “Novel small-molecule inhibitors of transmissible gastroenteritis virus” (Antimicrob Agents Chemother, 2007):
Calls of active or inactive are those of the source. The rule behind the calls is not given here.

How the values were obtained:
[1] = test system: Transmissible gastroenteritis virus; assay: Antiviral activity against Transmissible gastroenteritis virus TFI infected in swine testicle cells assessed as reduction of N protein mRNA level at 10 uM after 6 hrs post infection after 6 hrs post infection by RT-PCR; assay type: functional; parameters: scale not given: the % may be the effect or the level left
Outline: (§1)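 Viral RNA was extracted from lysates of TGEV-infected ST cells for SYBR green real-time RT-PCR, with primers for TGEV N protein or 3CLpro. Cycling was 50°C 2 min and 95°C 10 min, then 40 cycles of 95°C 15 s and 60°C 1 min. Levels were normalized to β-actin by the comparative CT method, with CT measured at least in triplicate.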

[2] = test system: Transmissible gastroenteritis virus; assay: Antiviral activity against Transmissible gastroenteritis virus TFI infected in swine testicle cells assessed as reduction of N protein mRNA level at 5 uM after 6 hrs post infection by RT-PCR; assay type: functional; parameters: scale not given: the % may be the effect or the level left; outline: as §1
[3] = test system: Transmissible gastroenteritis virus; assay: Antiviral activity against Transmissible gastroenteritis virus TFI infected in swine testicle cells assessed as reduction of N protein mRNA level at 1 uM after 6 hrs post infection by RT-PCR; assay type: functional; parameters: scale not given: the % may be the effect or the level left; outline: as §1
[4] = test system: Transmissible gastroenteritis virus; assay: Antiviral activity against Transmissible gastroenteritis virus TFI infected in swine testicle cells assessed as protection against virus-induced caspase 3 activation at 5 uM after 14 hrs post infection; assay type: functional, organism-based
Outline: (§2)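 TGEV-infected ST cells were treated with compound at 5 µM, and caspase activation was examined at 14 and 18 hpi. Lysates with equal total protein were run on SDS-PAGE and transferred to nitrocellulose. Blots were probed with anti-caspase-3 (β-actin antibody also used) and detected by enhanced chemiluminescence.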

[5] = test system: Transmissible gastroenteritis virus; assay: Antiviral activity against Transmissible gastroenteritis virus TFI infected in swine testicle cells assessed as protection against virus-induced cytopathic effect at 5 uM after 24 hrs post infection; assay type: functional, organism-based
Outline: (§3)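 ST cell monolayers were inoculated with TGEV at MOI 5 and kept at 37°C under 5% CO2. Treatments were 5 µM compound, caspase inhibitor ZVAD-fmk at 100 µM as positive control, or 1% DMSO vehicle. At 18–24 hpi CPE was scored by microscopy as cell rounding, enlargement, syncytia and detachment. Two independent experiments were run.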

[6] = test system: Transmissible gastroenteritis virus; assay: Antiviral activity against Transmissible gastroenteritis virus TFI infected in swine testicle cells assessed as reduction of N protein mRNA level after 6 hrs post infection by RT-PCR; assay type: functional, organism-based; outline: as §1
[7] = test system: Transmissible gastroenteritis virus; assay: Antiviral activity against Transmissible gastroenteritis virus TFI infected in swine testicle cells assessed as reduction of N protein expression after 6 hrs post infection by Western blot analysis; assay type: functional, organism-based
Outline: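 TGEV-infected ST cells were treated with compound at 0.3 to 10 µM. Lysates with equal total protein were separated by SDS-PAGE, transferred to nitrocellulose, probed with anti-TGEV N protein antibody, and detected by enhanced chemiluminescence. Three independent experiments were run.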

[8] = test system: Transmissible gastroenteritis virus; assay: Antiviral activity against Transmissible gastroenteritis virus TFI infected in swine testicle cells assessed as protection against virus-induced caspase 3 activation at 5 uM after 18 hrs post infection; assay type: functional, organism-based; outline: as §2
[9] = test system: Transmissible gastroenteritis virus; assay: Antiviral activity against Transmissible gastroenteritis virus TFI infected in swine testicle cells assessed as protection against virus-induced cytopathic effect at 100 uM after 18 hrs post infection; assay type: functional, organism-based; outline: as §3
[10] = test system: Transmissible gastroenteritis virus; assay: Antiviral activity against Transmissible gastroenteritis virus TFI infected in swine testicle cells assessed as protection against virus-induced cytopathic effect at 5 uM after 18 hrs post infection; assay type: functional, organism-based; outline: as §3
[11] = test system: Transmissible gastroenteritis virus; assay: Antiviral activity against Transmissible gastroenteritis virus TFI infected in swine testicle cells assessed as reduction of 3CL protease mRNA level at 1 uM after 6 hrs post infection by RT-PCR; assay type: functional; parameters: scale not given: the % may be the effect or the level left; outline: as §1
[12] = test system: Transmissible gastroenteritis virus; assay: Antiviral activity against Transmissible gastroenteritis virus TFI infected in swine testicle cells assessed as reduction of 3CL protease mRNA level at 10 uM after 6 hrs post infection by RT-PCR; assay type: functional; parameters: scale not given: the % may be the effect or the level left; outline: as §1
[13] = Inhibition of Transmissible gastroenteritis virus TFI recombinant GST-tagged 3C-like protease expressed in Escherichia coli BL21 (DE3)
Outline: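 The TGEV strain TFI 3CLpro was expressed in E. coli BL21(DE3) as a GST fusion, purified on glutathione resin, and had the tag cleaved with PreScission protease. IC50 came from at least eight concentrations.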

[14] = Cytotoxicity against swine testicle cells after 18 hrs; assay type: cell-based, Sus scrofa; details: pig
Outline: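 ST cells in MEM with 10% fetal bovine serum were exposed to eight concentrations of compound for 18 h. GI50 was derived from the dose-response curves.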

[15] = test system: Transmissible gastroenteritis virus; assay: Antiviral activity against Transmissible gastroenteritis virus TFI infected in swine testicle cells assessed as reduction of 3CL protease mRNA level after 6 hrs post infection by RT-PCR; assay type: functional, organism-based; outline: as §1
[16] = test system: Transmissible gastroenteritis virus; assay: Antiviral activity against Transmissible gastroenteritis virus TFI infected in swine testicle cells assessed as protection against virus-induced cytopathic effect at 100 uM after 24 hrs post infection; assay type: functional, organism-based
[17] = target: Replicase polyprotein 1ab (Severe acute respiratory syndrome-related coronavirus, UniProt P0C6X7); assay: Inhibition of SARS Coronavirus 3C-like protease expressed in Escherichia coli
[18] = test system: Transmissible gastroenteritis virus; assay: Antiviral activity against Transmissible gastroenteritis virus TFI infected in swine testicle cells assessed as inhibition of S and N protein expression treated 2 hrs before infection measured after 6 hrs post infection by indirect immunofluorescent assay; assay type: functional, organism-based; details: Alphacoronavirus 1, TFI
Outline: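 ST cells, with or without a 2-h compound pretreatment, infected with TGEV at MOI 10. At 6 h they were fixed in 80% acetone and stained with mAbs to S and N protein, then FITC anti-mouse Ig for 60 min at room temperature. Fluorescence was read at ex 485/em 535 nm. Eight concentrations were tested, and EC50 was taken from dose-response curves.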

[19] = test system: Transmissible gastroenteritis virus; assay: Antiviral activity against Transmissible gastroenteritis virus TFI infected in swine testicle cells assessed as reduction of 3CL protease mRNA level at 5 uM after 6 hrs post infection by RT-PCR; assay type: functional; parameters: scale not given: the % may be the effect or the level left; outline: as §1

SMILES	Activity [1]	Activity [2]	Activity [3]	Activity [4]	Activity [5]	Activity [6]	Activity [7]	Activity [8]	Activity [9]	Activity [10]	Activity [11]	Activity [12]	IC50 [13]	GI50 at 18 h [14]	Activity [15]	Activity [16]	IC50 [17]	EC50 [18]	Activity [19]
CCC(=C\c1sc2c3ccccc3ccc2[n+]1CC)/C=C1/Sc2cc(C)c(C)cc2N1CC	1.1%	1.3%	2.6%	Active	Active	Dose-dependent effect	Dose-dependent effect	Active	Active	Active	1.4%	0.3%	8 µM	21.3 µM	Dose-dependent effect	Active	5.4 µM	2.1 µM	0.5%
C(/C1=C2Sc3ccccc3N2CC1)=C1\CC[n+]2c1sc1ccccc12	–	–	–	inactive	–	–	–	inactive	–	–	–	–	2.2 µM	> 50 µM	–	–	10.5 µM	> 30 µM	–
CCN1/C(=C\C=C\C2=CC(=C/c3sc4ccccc4[n+]3CC)/CC(C)C2)Sc2ccccc21 (configuration not stated)	1.4%	2.1%	13.7%	Active	Active	Dose-dependent effect	Dose-dependent effect	Active	Active	Active	20.8%	1.4%	11.9 µM	> 50 µM	Dose-dependent effect	Active	2 µM	6.2 µM	2.3%
CCN1/C(=C\C=C\c2sc3ccc(-c4nc5ccccc5s4)cc3[n+]2CC)Sc2ccc(-c3nc4ccccc4s3)cc21	–	–	–	inactive	–	–	–	inactive	–	–	–	–	2.1 µM	> 50 µM	–	–	2.5 µM	> 30 µM	–
CCN1C(c2ccccc2)=C(c2ccccc2)S/C1=C/C=C/c1sc2c3ccccc3ccc2[n+]1CC.[Cl-]	0.4%	3%	59.6%	Active	Active	–	Dose-dependent effect	Active	Active	Active	39.9%	0.2%	4.9 µM	18.1 µM	–	Active	3.8 µM	4.5 µM	1.2%
CCN1/C(=C\C=c2/s/c(=C\c3sc4ccccc4[n+]3CC)n(CC)c2=O)Sc2ccccc21	–	–	–	inactive	–	–	–	inactive	–	–	–	–	2.2 µM	> 50 µM	–	–	10 µM	17.4 µM	–
CCC(/C=C1\Sc2cc(/C=C/c3ccccc3)ccc2N1CC)=C\c1sc2cc(C)c(C)cc2[n+]1CC	–	–	–	–	–	–	–	–	–	–	–	–	–	> 50 µM	–	–	6.6 µM	–	–
CCC(=C\c1sc2cc(C)c(C)cc2[n+]1CC)/C=C1/Sc2cc(/C=C/c3ccccc3)ccc2N1CC	–	–	–	Active	Active	–	–	Active	Active	Active	–	–	–	–	–	Active	–	1.8 µM	–
CCN1/C(=C\C(=C/c2sc3ccccc3[n+]2CCCS(=O)(=O)[O-])OC)Sc2ccc(OC)cc21	–	–	–	Active	Active	–	–	Active	Active	Active	–	–	3.3 µM	13.1 µM	–	Active	7.3 µM	3 µM	–
